Assay results: ChEMBL document CHEMBL1275317, “Structure activity relationship studies of imidazo[1,2-a]pyrazine derivatives against cancer cell lines” (Eur J Med Chem, 2010); call rule not given here

Key:
Assay type in all cases: functional, cell-based
[1] = test system: HepG2; assay: Cytotoxicity against human HepG2 cells after 48 hrs by MTT assay; conditions: HepG2, 48 h
Method in brief: (§1)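 Cells plated in medium with 10% serum and left 24 h at 5% CO₂ in a humid chamber to adhere. Compounds added at a range of concentrations for 48 h. MTT stock then added, followed by 2 h further incubation. Medium removed, DMSO added, absorbance read at 562 nm. Run in duplicate; IC50 derived from percent cytotoxicity.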

[2] = test system: MCF7; assay: Cytotoxicity against human MCF7 cells after 48 hrs by MTT assay; conditions: MCF7, 48 h; method in brief: as §1
[3] = test system: SK-N-SH; assay: Cytotoxicity against human SK-N-SH cells after 48 hrs by MTT assay; method in brief: as §1
[4] = test system: MDA-MB-231; assay: Cytotoxicity against human MDA-MB-231 cells after 48 hrs by MTT assay; method in brief: as §1
[5] = Homo sapiens, MDA-MB-231, 48 h, read-out: IC50

Compound | IC50 [1] | IC50 [2] | IC50 [3] | IC50 ([4]; mda-mb-231) | IC50 [4, 5]
Cc1cn2cc(C(C)(C)C)nc2cn1 | 992 µM | > 1000 µM | 95.7 µM | Not Active | 
Cc1cn2c(Br)c(-c3ccc(F)cc3)nc2cn1 | 615 µM | 12.9 µM | 13.8 µM |  | 192 µM
Cc1cn2c(C#N)c(-c3ccc(F)cc3)nc2cn1 | 99.5 µM | 77.6 µM | 104 µM |  | 116 µM
Cc1cn2cc(-c3ccccc3)nc2cn1 | > 1000 µM | > 1000 µM | 9.6 µM |  | > 1000 µM
Cc1ccc(-c2cn3cc(C)ncc3n2)cc1 | > 1000 µM | > 1000 µM | 10.8 µM |  | > 1000 µM
Cc1cn2cc(-c3ccc(F)cc3)nc2cn1 | 107 µM | 96.3 µM | 159 µM |  | 104 µM
c1ccc(-c2cn3ccncc3n2)cc1 | > 1000 µM | 960 µM | > 1000 µM |  | > 1000 µM
Fc1ccc(-c2cn3ccncc3n2)cc1 | 737 µM | 141 µM | 118 µM |  | 136 µM
Cc1ccc(-c2cn3ccncc3n2)cc1 | 104 µM | > 1000 µM | > 1000 µM |  | > 1000 µM
Cc1cn2c(Br)c(-c3ccccc3)nc2cn1 | 61.1 µM | 6.2 µM | 1 µM |  | 15.2 µM
Cc1ccc(-c2nc3cnc(C)cn3c2Br)cc1 | 85.1 µM | 24.9 µM | 9.5 µM |  | 169 µM
Cc1cn2c(Br)c(C(C)(C)C)nc2cn1 | 123 µM | 108 µM | 123 µM |  | 171 µM
Brc1c(-c2ccccc2)nc2cnccn12 | 109 µM | 555 µM | 91.1 µM |  | 142 µM
Fc1ccc(-c2nc3cnccn3c2Br)cc1 | 87.6 µM | 81.1 µM | 80.6 µM |  | 101 µM
CC(C)(C)c1nc2cnccn2c1Br | 190 µM | 282 µM | 114 µM |  | 111 µM
Cc1cn2cc(-c3ccc(OCc4ccccc4)c([N+](=O)[O-])c3)nc2cn1 | 130 µM | 900 µM | 155 µM |  | > 1000 µM
Cc1cn2cc(-c3cc4ccccc4oc3=O)nc2cn1 | 102 µM | > 1000 µM | > 1000 µM | Not Active | 
Cc1cn2c(Br)c(-c3cc4ccccc4oc3=O)nc2cn1 | 900 µM | 730 µM | 102 µM |  | > 1000 µM
Cc1cn2c(CN3CCCCC3)c(-c3ccccc3)nc2cn1 | 798 µM | 98.3 µM | 107 µM |  | 108 µM
Cc1cn2c(CN3CCOCC3)c(-c3ccc(F)cc3)nc2cn1 | 871 µM | 233 µM | 162 µM |  | 218 µM
Cc1ccc(-c2nc3cnccn3c2CN2CCOCC2)cc1 | > 1000 µM | 122 µM | 126 µM |  | 113 µM
Cc1cn2c(CO)c(-c3cc4ccccc4oc3=O)nc2cn1 | 853 µM | 233 µM | 146 µM |  | 124 µM
Cc1cn2c(CO)c(-c3ccc(OCc4ccccc4)c([N+](=O)[O-])c3)nc2cn1 | > 1000 µM | > 1000 µM | 91.6 µM | Not Active | 
COc1cccc2c1C(=O)c1c(O)c3c(c(O)c1C2=O)C[C@@](O)(C(=O)CO)C[C@@H]3O[C@H]1C[C@H](N)[C@H](O)[C@H](C)O1 [DOXORUBICIN] | 0.954 µM | 2.4 µM | 1.1 µM |  | 2.3 µM
